# Measurements reported in publication PMC5221799 (International Journal of Nanomedicine, 2016).
# Like-named read-outs stand apart in the source and are kept apart here.
# Key:
# MCF7/ADR xenografts = test: In vivo antitumor efficacy in MCF7/ADR xenografts; design: species or system BALB/c nude mice; conditions: tail vein every 3 days five times, n=6
# MCF7/ADR cells = test: Annexin V-FITC/propidium iodide apoptosis assay by flow cytometry; assay type: cell-based, human; conditions: 48 hours of incubation, Dox 20 μM
# Outline: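 MCF7/ADR cells (DMEM, 10% FBS; resistance kept with 1 μg/mL Dox, withdrawn 1 week before use) seeded at 10^5 cells/well and left 24 h. Treated with free Dox or nanoparticles (Dox 20 μM and/or anti-miR21 213.3 nM) for 48 h. Cells were washed, trypsinised, and stained with annexin V–FITC/PI for 15 min at room temperature in the dark, then analysed by flow cytometry. Untreated cells served as blanks; three repeats.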
# [1] = tested on: MCF7/ADR (Dox-resistant) cells; test: CCK-8 cytotoxicity assay in MCF7/ADR cells; assay type: cell-based, human; conditions: for IC50: read-out: IC50 of Dox or equivalent NLS-Dox, MCF7/ADR cells, CCK-8, mean ± SD (n=5)
# Outline: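 CCK-8 assay in MCF7 and MCF7/ADR cells (Dox withdrawn from resistant line 1 week prior). Cells seeded at 0.5×10^4/well, grown overnight, then exposed to a concentration range for 48 or 96 h. CCK-8 was added for 1 h at 37°C and A450 read. Viability = (Asample−Ablank)/(Anon-treated−Ablank)×100%. n=5.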
compound,measurement,setting,value
"COc1cccc2c1C(=O)c1c(O)c3c(c(O)c1C2=O)C[C@@](O)(C(=O)CO)C[C@@H]3O[C@H]1C[C@H](N)[C@H](O)[C@H](C)O1 [Free Dox, doxorubicin]",effect on growth of MCF7/ADR xenografts,MCF7/ADR xenografts; free Dox 7.6 mg/kg,slight inhibitory effect
same,body weight change of tumor-bearing mice,MCF7/ADR xenografts; measured for 3 weeks,significant weight loss
same,apoptotic cells,MCF7/ADR cells,10.75%
same,IC50 in MCF7/ADR cells relative to parent MCF7 cells,[1]; 48 hours incubation,over 20 fold
same,IC50,[1]; 48 hours,49.4 ± 2.58 µM
same,IC50,[1]; 96 hours,30 ± 1.46 µM
